Only some compounds are listed: those with a hit (about 2.4% of all), similar ones and a draw of the others.
MC4R antag cAMP – human MC4R antagonism in cAMP assay; P32245; MC4R-expressing cells, MTII-stimulated cAMP, LANCE TR-FRET; inhibition, % at 6.5 µM; 360,000 compounds, 0.48% hits;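 active means inhibition above its plate's cutoff, the mean of tested wells on that plate plus 3 SD, cut at about 29% in these data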;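 further: 0% = Melanotan II alone and 100% = Melanotan II plus saturating MCL0020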
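Test system: U2OS cells stably expressing human melanocortin 4 receptor (MC4R); also added: Melanotan II challenge; compound: 6.5 µM single dose; timing: 30-min compound preincubation, 1-h Melanotan II challenge, 1-h detection, room temperature; signal: Eu-cAMP/anti-cAMP TR-FRET, emission 671 nm; repeats: one well per compound, no replicates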
MC4R ag barr – human MC4R agonism via beta-arrestin | P32245 | U2OS MC4R beta-arrestin complementation, luminescence; percent of melanotan II response, DMSO zero | activation, % at 8.9 µM | 360,000 compounds, 0.98% hits;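 active means activation above a per-plate cutoff, the mean activation of sample wells on that plate plus 3 SD, cut at about 8% in these data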
TbMetRS inhib – blocks T. brucei methionyl-tRNA synthetase activity; purified T. brucei MetRS, ATP depletion, Kinase-Glo luminescence; inhibition, % at 11.9 µM; 360,000 compounds, 0.4% hits; AID 624268;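 active means inhibition above a per-plate cutoff of the control wells' mean inhibition plus 3 SD, cut at about 5.5% in these data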;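 further: 0% = DMSO wells median and 100% = median of wells with control inhibitor compound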
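Measured by: Kinase-Glo luciferase luminescence reporting remaining unconsumed ATP. Material: purified T. brucei MetRS enzyme. Doses: 11.9 µM compound single dose, 0.9% DMSO. Medium: HEPES buffer containing pyrophosphatase, BSA, spermine, DTT. Times: 15 min preincubation, 2 h reaction, all 25 °C. Reagent: methionine, ATP and bulk E. coli tRNA.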
aDG glyco up – increases alpha dystroglycan glycosylation. activation, % at 10 µM. Pro5-aDG cells, alpha-DG glycosylation AlphaScreen (IIH6); 0% Pro5, 100% B10-LARGE cell signal. 360,000 compounds, 0.22% hits;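 active means activation of at least 8% versus controls, or a plate z-score of at least 8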;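 further: Pro5 are CHO cells carrying HIG-tagged alpha-DG that lacks glycosylation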
NTR1 ag – activates human neurotensin receptor 1; P30989; NTR1-U2OS beta-arrestin-GFP spot imaging, agonist mode; activation, % at 20 µM; 330,000 compounds, 0.17% hits;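 active means activation at or above 40% of the spot to cytoplasm intensity ratio, with at least 20 cells analyzed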;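 further: 0% = DMSO without peptide and 100% = 100 nM NTR1 peptide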
Target sequence (P30989 whole entry, looked up): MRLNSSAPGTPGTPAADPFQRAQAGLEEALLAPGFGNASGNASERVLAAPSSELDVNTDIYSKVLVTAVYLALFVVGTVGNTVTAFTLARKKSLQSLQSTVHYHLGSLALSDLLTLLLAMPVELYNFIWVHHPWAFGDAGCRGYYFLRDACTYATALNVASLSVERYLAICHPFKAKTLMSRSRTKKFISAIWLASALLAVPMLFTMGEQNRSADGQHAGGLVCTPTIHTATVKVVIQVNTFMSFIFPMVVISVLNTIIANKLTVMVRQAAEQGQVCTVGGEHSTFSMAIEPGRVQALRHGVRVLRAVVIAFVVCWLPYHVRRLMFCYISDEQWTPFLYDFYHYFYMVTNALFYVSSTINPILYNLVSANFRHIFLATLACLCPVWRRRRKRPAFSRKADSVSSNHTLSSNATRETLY
TAG inh – triacylglycerol accumulation inhibition; 230,000 compounds, 0.66% hits; H9c2 cells, Nile Red lipid (TAG) fluorescence; cells loaded with 200 µM oleic acid; inhibition, % at 12.5 µM; AID 651582;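 active means pattern-corrected inhibition of lipid staining of at least 50% with the nuclear-stain viability signal not falling by more than 50%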;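 further: 0% = DMSO wells and 100% = triacsin C control wells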
* hit, by the source's call.

Screening CCc1nc2c(OCc3ccc(Cl)cc3)cccn2c1N(C)C(=O)c1ccc(C)cc1 returned MC4R antag cAMP 7, MC4R ag barr -3, TbMetRS inhib 0, aDG glyco up 0 and TAG inh 3.
`COc1cccc(/C=N/NC(=O)c2cc(-c3ccccn3)nc3ccccc23)c1O` gave MC4R antag cAMP 2, MC4R ag barr -1, TbMetRS inhib 0, aDG glyco up 1, NTR1 ag 2 and TAG inh 34.
`Cc1cc(C)cc(N2C(=O)C=CC2=O)c1` gave MC4R antag cAMP 33*, MC4R ag barr -3, TbMetRS inhib 0, aDG glyco up -1 and TAG inh -1.
`Cn1cc([N+](=O)[O-])c(C(=O)Nc2ccc(-c3nc4ccccc4o3)cc2)n1` gave MC4R antag cAMP 7, MC4R ag barr 13*, TbMetRS inhib -1, aDG glyco up 0, NTR1 ag 3 and TAG inh 87.
Screening COc1cccc(CN2CCN(Cc3cc4ccccc4[nH]3)CC2CCO)c1 (centres undefined) returned MC4R antag cAMP 12, MC4R ag barr 0, TbMetRS inhib 2, aDG glyco up 0, NTR1 ag 0 and TAG inh 20.
Cc1cc(Oc2ccc(Br)cc2)nc(SCC(=O)c2ccccc2)n1 was read as MC4R antag cAMP 5, MC4R ag barr 8.6*, TbMetRS inhib 0, aDG glyco up 0 and NTR1 ag 11.
Screening Cc1ccc(C)c(OCCn2cc(/C=C(\C#N)C(=O)NCc3cccs3)c3ccccc32)c1 returned MC4R antag cAMP 1, MC4R ag barr -2, TbMetRS inhib -1, aDG glyco up 0 and NTR1 ag 2.
`O=C(N/N=C/c1ccc([N+](=O)[O-])s1)c1ccncc1` gave MC4R antag cAMP -32, MC4R ag barr 0, TbMetRS inhib 0, aDG glyco up 12* and NTR1 ag 0.
O=C(COC(=O)/C=C/c1ccco1)NC1CCCCC1 was read as MC4R antag cAMP 4, MC4R ag barr -1, TbMetRS inhib 0, aDG glyco up 0, NTR1 ag -1 and TAG inh -18.
`Cc1c(C(=O)Nc2cccnc2Cl)oc2ccccc12` gave MC4R antag cAMP 1, MC4R ag barr 11*, TbMetRS inhib 0, aDG glyco up 0 and NTR1 ag 12.
Screening Cc1cccc2sc(NC(=O)CCNS(=O)(=O)c3cccs3)nc12 returned MC4R antag cAMP 3, MC4R ag barr 0, TbMetRS inhib 0, aDG glyco up 0, NTR1 ag 1 and TAG inh 65*.
`Oc1ccccc1C1=Nc2ccccc2N=C(c2ccco2)C1` gave MC4R antag cAMP 1, MC4R ag barr 8.5*, TbMetRS inhib 0, aDG glyco up 0 and NTR1 ag 3.
For CCOC(=O)[C@]12CCCC=C1N(Cc1cccc3ccccc13)C(=O)[C@H](CC(=O)NCc1ccc(OC)c(OC)c1)C2 the results were TbMetRS inhib -1 and aDG glyco up 0.
COc1ccccc1C(=O)N1CCN(C(=O)[C@H]2O[C@@H](n3cnc4c(N)ncnc43)[C@H](O)[C@@H]2O)CC1 was read as TbMetRS inhib 0 and aDG glyco up 0.
For C#CCOCCOCCOCCNc1nc(N2CCN(C(=O)CCCCCCCCCCNC(=O)[C@H](CCCCN)n3cc(C[C@@H](C)CC)nn3)CC2)nc(N2CCN(C(=O)CCCCCCCCCCNC(=O)[C@@H]([C@H](C)O)n3cc(C)nn3)CC2)n1 the results were MC4R antag cAMP 44*, MC4R ag barr -1, TbMetRS inhib 0, aDG glyco up 0, NTR1 ag 4 and TAG inh 49.
CCCCOc1ccc(CSCCNC(=S)Nc2ccccc2)cc1 was read as MC4R antag cAMP 10, MC4R ag barr -2, TbMetRS inhib 1, aDG glyco up 1 and NTR1 ag 6.
For CCN(CC)CCOC(=O)c1ccc(N/C=C(/C#N)c2nc(-c3ccc(OC)c(OC)c3)cs2)cc1 the results were MC4R antag cAMP -10, MC4R ag barr 0, TbMetRS inhib 0, aDG glyco up 0, NTR1 ag 6 and TAG inh 61*.

Screens (PubChem BioAssay)
